Test results published in paper PMC8114561 (Small (Weinheim an der Bergstrasse, Germany), 2019).
Where “and” joins values, the source holds several entries; their conditions need not be identical. Equal values may be shown once.

Columns and labels:
[1] = tested on: advanced soft tissue sarcomas; details: cited from earlier work
MIA PaCa-2 tumors = assay: Tumor regression, MIA PaCa-2 pancreatic xenograft; format: in vivo, nude BALB/c mice; details: 20 mg Dox equiv. kg^−1 BW
C26 tumors = assay: Tumor regression, syngeneic C26 colon carcinoma; format: in vivo, BALB/c mice; details: single i.v. dose
[2] = Intravenous pharmacokinetics in healthy BALB/c mice
[3] = cited from earlier work
STS = details: ref NCT01514188; cited from earlier work
MIA PaCa-2 cells = assay: In vitro cytotoxicity; format: cell-based, human; details: 72 h incubation, MTS, Dox equiv. concentration, n = 3 (Figure 2F)
Summary of the method: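 MIA PaCa-2 cells grown in DMEM with 10% FBS and 2.5% horse serum, seeded at 5000 cells/well and left overnight. Exposed for 72 h, in triplicate, to 3-fold serial dilutions in medium, with cell-free wells for background correction. MTS added for 3 h at 37 °C, then A490 read. Viability relative to buffer-treated cells; IC50 as Dox equiv. by logistic nonlinear regression.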

[4] = mouse, iv
[5] = tested on: C26 murine colon carcinoma cells; assay: In vitro cytotoxicity; format: cell-based

COc1cccc2c1C(=O)c1c(O)c3c(c(O)c1C2=O)C[C@@](O)(/C(CO)=N/NC(=O)CCCCCN1C(=O)C=CC1=O)C[C@@H]3O[C@H]1C[C@H](N)[C@H](O)[C@H](C)O1 [AlDox, Aldoxorubicin]
Cardiotoxicity [1]: minimal cardiotoxicity
Progression-free survival compared to the standard of care regimen [1]: superior progression-free survival
Tumor recurrence in tumor-eradicated mice by day 50 (MIA PaCa-2 tumors): tumors recurred in all of the tumor-eradicated mice
Mice with complete tumor disappearance by day 15 (MIA PaCa-2 tumors; single i.v. dose): 50%
Mice that did not survive over the 100-day course of study (C26 tumors; 20 mg Dox equiv. kg^−1 BW): 89%
Tumor response at 20 mg Dox equiv. kg^−1 BW (C26 tumors; without recurrence of the primary tumor in any mice, 100 days): complete eradication of C26 tumors
Plasma concentration 15 min after i.v. injection, fold lower than ABD–Dox ([2]; i.v. 5 mg Dox equiv. per kg BW, 15 min): approximately 2 fold
Area under curve ([2]; i.v. 5 mg Dox equiv. per kg BW, plasma, two-compartment model, mean ± SD): 801.2 ± 23.7 × 10^−6 M h
Concentration at which an acidic pH is required for solubility ([3]; aqueous solutions): ≥ 0.5 mg Dox equiv. mL^−1
Solubility at physiological pH ([3]; requires an acidic pH for solubility in aqueous solutions): poor solubility
Cardiotoxicity in the AlDox arm (STS): no evidence of cardiotoxicity
Overall survival, AlDox versus free Dox arms (STS): not considerably different
PFS in the AlDox arm (STS): superior PFS

COc1cccc2c1C(=O)c1c(O)c3c(c(O)c1C2=O)C[C@@](O)(C(=O)CO)C[C@@H]3O[C@H]1C[C@H](N)[C@H](O)[C@H](C)O1 [free Dox, doxorubicin]
IC50 (MIA PaCa-2 cells): 40 nM
Concentration in blood 15 min after i.v. injection, of the initial concentration ([2]; i.v. 5 mg per kg BW, 15 min): less than 2%
In vivo elimination half-life [4]: on the order of minutes
IC50 ([5]; 72 h, in the absence of MSA and ABD, n = 3 (Figure 2H)): 230 nM
IC50 ([5]; 72 h, in the presence of ABD (0.5 × 10^−3 M in medium), n = 3 (Figure 2H)): 160 nM
IC50 ([5]; 72 h, in the presence of MSA (equimolar), n = 3 (Figure 2H)): 220 nM
IC50 ([5]; 72 h incubation, MTS, Dox equiv. concentration, n = 3 (Figure 2F)): 510 nM and 500 nM
Change of cytotoxicity in the presence of either MSA or ABD ([5]; C26 cells, 72 h): No difference was observed
